From ChEMBL document CHEMBL1137218, “Long hydrocarbon chain ether diols and ether diacids that favorably alter lipid disorders in vivo” (J Med Chem, 2004)

What was measured:
Rattus norvegicus [1] = experiment: Serum Triglyceride levels in female obese rats one week post treatment at 10 mg/kg oral dose; pretreatment value = 943 mg/dL; type: functional
Rattus norvegicus [2] = experiment: Serum NEFA levels in female obese rats one week post treatment at 100 mg/kg oral dose; pretreatment value = 1.1 mg/dL; type: functional
Rattus norvegicus [3] = experiment: Blood glucose levels in female obese rats two weeks post treatment at 100 mg/kg oral dose; pretreatment value = 105 mg/dL; type: functional
Rattus norvegicus [4] = experiment: Blood glucose levels in female obese rats one week post treatment at 100 mg/kg oral dose; pretreatment value = 105 mg/dL; type: functional
Rattus norvegicus [5] = experiment: Serum Non-HDL cholesterol levels in female obese rats one week post treatment at 100 mg/kg oral dose; pretreatment value = 23 mg/dL; type: functional
In short: (§1)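 Female obese Zucker fatty rats (10–12 weeks, 400–500 g), once-daily oral gavage in 20% EtOH/80% PEG-200 (v/v) for up to 14 days. Serum drawn after a 6 h fast, pre-dose and at days 7 and 14. Non-HDL cholesterol is serum total cholesterol times the percent area of the non-HDL peaks in a Superose 6HR gel-filtration profile with on-line cholesterol detection. n = 4 per dose.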

Rattus norvegicus [6] = experiment: Serum HDL cholesterol levels in female obese rats one week post treatment at 30 mg/kg oral dose; pretreatment value = 42 mg/dL; type: functional
Rattus norvegicus [7] = species on record: Rattus norvegicus; experiment: In vitro inhibitory concentration against lipid synthesis in primary rat hepatocyte culture; type: functional
In short: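 Primary hepatocytes isolated from male Sprague-Dawley rats (Seglen method) and plated on collagen in DMEM with 20% FBS, 100 nM insulin, 25 mM glucose. Medium made serum-free after 4 h, cultured overnight to monolayers. Then 4 h incubation with 0.25 μCi [14C]-acetate/well (1 Ci/mol) and 0–300 μM compound. Lipids extracted into scintillant and counted. IC50 derived from lipid synthesis rates by nonlinear sigmoidal fit.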

Rattus norvegicus [8] = experiment: Insulin levels in female obese rats one week post treatment at 3 mg/kg oral dose; pretreatment value = 12.9 ng/mL; type: functional
Rattus norvegicus [9] = experiment: Serum Triglyceride levels in female obese rats two weeks post treatment at 3 mg/kg oral dose; pretreatment value = 769 mg/dL; type: functional
Rattus norvegicus [10] = experiment: Percent change from pre-treatment triglycerides level at 100 mg/Kg after 2 weeks; type: functional
In short: (§2)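 Female obese Zucker fatty rats Crl:(Zuc)-faBR, 10–12 weeks old (400–500 g), n=3–4, fed chow. Dosed by oral gavage once daily in 20% EtOH/80% PEG-200 for up to 14 days. Serum taken after a 6 h fast before dosing, at day 7 (orbital plexus) and at day 14 (cardiac puncture). TG by enzymatic kit on analyzer. HDL-C and non-HDL-C from Superose 6 gel-filtration profile area × total cholesterol. Results given as % change from pretreatment.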

Rattus norvegicus [11] = experiment: Percent change from pre-treatment HDL-Cholesterol level at 100 mg/Kg after 1 week; type: functional; in short: as §2
Rattus norvegicus [12] = experiment: Percent change from pre-treatment triglycerides level at 100 mg/Kg after 1 week; type: functional; in short: as §2
Rattus norvegicus [13] = experiment: Serum NEFA levels in female obese rats one week post treatment at 30 mg/kg oral dose; pretreatment value = 1.3 mg/dL; type: functional
Rattus norvegicus [14] = experiment: Serum Non-HDL cholesterol levels in female obese rats two weeks post treatment at 30 mg/kg oral dose; pretreatment value = 31 mg/dL; type: functional; in short: as §1
Rattus norvegicus [15] = experiment: Serum Non-HDL cholesterol levels in female obese rats one week post treatment at 30 mg/kg oral dose; pretreatment value = 31 mg/dL; type: functional; in short: as §1
Rattus norvegicus [16] = experiment: Blood glucose levels in female obese rats one week post treatment at 3 mg/kg oral dose; pretreatment value = 117 mg/dL; type: functional
Rattus norvegicus [17] = experiment: Insulin levels in female obese rats one week post treatment at 10 mg/kg oral dose; pretreatment value = 8.2 ng/mLL; type: functional
Rattus norvegicus [18] = experiment: Serum Triglyceride levels in female obese rats one week post treatment at 30 mg/kg oral dose; pretreatment value = 1240 mg/dL; type: functional
Rattus norvegicus [19] = experiment: Serum HDL cholesterol levels in female obese rats one week post treatment at 10 mg/kg oral dose; pretreatment value = 56 mg/dL; type: functional
Rattus norvegicus [20] = experiment: Serum HDL cholesterol levels in female obese rats one week post treatment at 3 mg/kg oral dose; pretreatment value = 59 mg/dL; type: functional
Rattus norvegicus [21] = experiment: Percent change from pre-treatment HDL-Cholesterol level at 100 mg/Kg after 2 weeks; type: functional; in short: as §2
Rattus norvegicus [22] = experiment: Serum HDL cholesterol levels in female obese rats two weeks post treatment at 3 mg/kg oral dose; pretreatment value = 59 mg/dL; type: functional
Rattus norvegicus [23] = experiment: Serum Non-HDL cholesterol levels in female obese rats one week post treatment at 10 mg/kg oral dose; pretreatment value = 25 mg/dL; type: functional; in short: as §1
Rattus norvegicus [24] = experiment: Serum Non-HDL cholesterol levels in female obese rats two weeks post treatment at 100 mg/kg oral dose; pretreatment value = 23 mg/dL; type: functional; in short: as §1
Rattus norvegicus [25] = experiment: Percent change from pre-treatment Non HDL-Cholesterol level at 100 mg/Kg after 2 weeks; type: functional; in short: as §2
Rattus norvegicus [26] = experiment: Serum NEFA levels in female obese rats one week post treatment at 10 mg/kg oral dose; pretreatment value = 1.2 mg/dL; type: functional
Rattus norvegicus [27] = experiment: Percent change from pre-treatment Non HDL-Cholesterol level at 100 mg/Kg after 1 week; type: functional; in short: as §2
Rattus norvegicus [28] = experiment: Serum Non-HDL cholesterol levels in female obese rats two weeks post treatment at 3 mg/kg oral dose; pretreatment value = 21 mg/dL; type: functional; in short: as §1
Rattus norvegicus [29] = experiment: Serum NEFA levels in female obese rats two weeks post treatment at 10 mg/kg oral dose; pretreatment value = 1.2 mg/dL; type: functional
Rattus norvegicus [30] = experiment: Insulin levels in female obese rats two weeks post treatment at 3 mg/kg oral dose; pretreatment value = 13.3 ng/mL; type: functional
Rattus norvegicus [31] = experiment: Serum HDL cholesterol levels in female obese rats one week post treatment at 100 mg/kg oral dose; pretreatment value = 58 mg/dL; type: functional
Rattus norvegicus [32] = experiment: Serum NEFA levels in female obese rats one week post treatment at 3 mg/kg oral dose; pretreatment value = 1.1 mg/dL; type: functional
Rattus norvegicus [33] = experiment: Serum HDL cholesterol levels in female obese rats one week post treatment at 10 mg/kg oral dose; pretreatment value = 61 mg/dL; type: functional
Rattus norvegicus [34] = experiment: Serum HDL cholesterol levels in female obese rats one week post treatment at 3 mg/kg oral dose; pretreatment value = 57 mg/dL; type: functional
Rattus norvegicus [35] = experiment: Serum NEFA levels in female obese rats two weeks post treatment at 30 mg/kg oral dose; pretreatment value = 1.2 mg/dL; type: functional
Rattus norvegicus [36] = experiment: Serum HDL cholesterol levels in female obese rats two weeks post treatment at 3 mg/kg oral dose; pretreatment value = 57 mg/dL; type: functional
Rattus norvegicus [37] = experiment: Serum Non-HDL cholesterol levels in female obese rats two weeks post treatment at 3 mg/kg oral dose; pretreatment value = 29 mg/dL
Rattus norvegicus [38] = experiment: Serum HDL cholesterol levels in female obese rats two weeks post treatment at 100 mg/kg oral dose; pretreatment value = 58 mg/dL; type: functional
Rattus norvegicus [39] = experiment: Serum Triglyceride levels in female obese rats one week post treatment at 100 mg/kg oral dose; pretreatment value = 1068 mg/dL; type: functional
Rattus norvegicus [40] = experiment: Serum HDL cholesterol levels in female obese rats one week post treatment at 30 mg/kg oral dose; pretreatment value = 49 mg/dL; type: functional

## CC(C)(CO)CCCCOCCCCC(C)(C)CO
Rattus norvegicus [1]
  Activity: 629 mg/dL
Rattus norvegicus [2]
  Activity: 0.76 mg/dL
Rattus norvegicus [3]
  Activity: 101 mg/dL
Rattus norvegicus [4]
  Activity: 107 mg/dL
Rattus norvegicus [5]
  Activity: 14 mg/dL
Rattus norvegicus [6]
  Activity: 149 mg/dL
Rattus norvegicus [7]
  IC50: 11 µM
Rattus norvegicus [8]
  Activity: 15.1 ng/mL
Rattus norvegicus [9]
  Activity: 934 mg/dL
Rattus norvegicus [10]
  Change: -71%
Rattus norvegicus [11]
  Change: 234%
Rattus norvegicus [12]
  Change: -77%
Rattus norvegicus [13]
  Activity: 0.76 mg/dL
Rattus norvegicus [14]
  Activity: 33 mg/dL
Rattus norvegicus [15]
  Activity: 20 mg/dL
Rattus norvegicus [16]
  Activity: 114 mg/dL
Rattus norvegicus [17]
  Activity: 8.9 ng/mL
Rattus norvegicus [18]
  Activity: 271 mg/dL
Rattus norvegicus [19]
  Activity: 100 mg/dL
Rattus norvegicus [20]
  Activity: 70 mg/dL
Rattus norvegicus [21]
  Change: 366%
Rattus norvegicus [22]
  Activity: 79 mg/dL
Rattus norvegicus [23]
  Activity: 30 mg/dL
Rattus norvegicus [24]
  Activity: 26 mg/dL
Rattus norvegicus [25]
  Change: 11%
Rattus norvegicus [26]
  Activity: 1.2 mg/dL
Rattus norvegicus [27]
  Change: -38%
Rattus norvegicus [28]
  Activity: 29 mg/dL
Rattus norvegicus [29]
  Activity: 1.1 mg/dL

## CC(C)(CO)CCCCCOCCCCCC(C)(C)CO
Rattus norvegicus [3]
  Activity: 104 mg/dL
Rattus norvegicus [4]
  Activity: 72 mg/dL
Rattus norvegicus [5]
  Activity: 5 mg/dL
Rattus norvegicus [30]
  Activity: 11.4 ng/mL
Rattus norvegicus [7]
  IC50: 4 µM
Rattus norvegicus [31]
  Activity: 115 mg/dL
Rattus norvegicus [32]
  Activity: 1.3 mg/dL
Rattus norvegicus [10]
  Change: -82%
Rattus norvegicus [11]
  Change: 99%
Rattus norvegicus [12]
  Change: -91%
Rattus norvegicus [14]
  Activity: 32 mg/dL
Rattus norvegicus [33]
  Activity: 92 mg/dL
Rattus norvegicus [34]
  Activity: 55 mg/dL
Rattus norvegicus [15]
  Activity: 15 mg/dL
Rattus norvegicus [35]
  Activity: 0.82 mg/dL
Rattus norvegicus [36]
  Activity: 56 mg/dL
Rattus norvegicus [37]
  Activity: 29 mg/dL
Rattus norvegicus [21]
  Change: 133%
Rattus norvegicus [38]
  Activity: 134 mg/dL
Rattus norvegicus [24]
  Activity: 10 mg/dL
Rattus norvegicus [39]
  Activity: 83 mg/dL
Rattus norvegicus [25]
  Change: -68%
Rattus norvegicus [27]
  Change: -82%
Rattus norvegicus [40]
  Activity: 128 mg/dL
